The structures appear in SMILES notation.

Experimental findings from ChEMBL document CHEMBL2375292, “Biaryl tetrazolyl ureas as inhibitors of endocannabinoid metabolism: modulation at the N-portion and distal phenyl ring” (Eur J Med Chem, 2013) are described below.

Experiment [1] deals with T1, Fatty-acid amide hydrolase 1 (Rattus norvegicus, UniProt P97612).
T1 sequence (P97612 whole entry): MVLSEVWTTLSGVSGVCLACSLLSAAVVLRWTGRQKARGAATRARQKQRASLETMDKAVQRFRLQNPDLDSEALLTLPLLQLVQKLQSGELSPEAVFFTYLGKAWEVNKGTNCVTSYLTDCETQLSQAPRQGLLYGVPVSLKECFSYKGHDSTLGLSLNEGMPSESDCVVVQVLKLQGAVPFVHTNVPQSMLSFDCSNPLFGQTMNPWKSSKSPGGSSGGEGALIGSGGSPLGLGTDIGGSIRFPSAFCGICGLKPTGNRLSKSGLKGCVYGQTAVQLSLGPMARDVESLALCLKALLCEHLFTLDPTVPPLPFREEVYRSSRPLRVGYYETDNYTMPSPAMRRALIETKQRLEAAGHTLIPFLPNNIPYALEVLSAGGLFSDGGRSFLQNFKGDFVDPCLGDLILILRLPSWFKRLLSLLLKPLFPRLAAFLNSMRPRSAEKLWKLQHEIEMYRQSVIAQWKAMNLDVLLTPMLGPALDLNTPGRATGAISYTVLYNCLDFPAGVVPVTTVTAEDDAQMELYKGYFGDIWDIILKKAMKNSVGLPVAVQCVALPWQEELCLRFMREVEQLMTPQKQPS
Put plainly: Inhibition of FAAH in rat brain membranes assessed as [14C]AEA hydrolysis to [14C]Ethanolamine after 30 mins by scintillation counting analysis. Format: cell membranes. The procedure, abridged:
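Rat brain membranes were incubated with [¹⁴C]AEA in 50 mM Tris-HCl pH 9 for 30 min at 37 °C. Released [¹⁴C]ethanolamine in the aqueous phase was counted by scintillation after CHCl₃/CH₃OH 2/1 extraction. IC50 was the concentration giving 50% inhibition.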

The target in experiment [2] is Transient receptor potential cation channel subfamily A member 1 (Rattus norvegicus) (UniProt Q6RI86). The experiment in a line: Agonist activity at rat TRPA1 receptor expressed in HEK293 cells assessed as increase in intracellular Ca2+ concentration by spectrofluorimetric analysis relative to allyl isothiocyanate. The class given is cell-based. In short, it runs like this:
(§1)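 HEK293 cells stably transfected with human TRPV1 or rat TRPA1 cDNA (pcDNA3, G-418 selection) were loaded 1 h at room temperature with Fluo-4-AM, washed and suspended in Tyrode's buffer pH 7.4. [Ca²⁺]i was read by stirred-cuvette spectrofluorimetry before and after adding test compound at various concentrations. Signal from untransfected cells was subtracted. Efficacy was taken as percent of ionomycin (4 µM) for TRPV1 and percent of allyl isothiocyanate (100 µM) for TRPA1; EC50 was also derived.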

Experiment [3] deals with T2, Transient receptor potential cation channel subfamily V member 1 (Homo sapiens, UniProt Q8NER1). The experiment in a line: Agonist activity at human TRPV1 receptor expressed in HEK293 cells assessed as increase in intracellular Ca2+ concentration by spectrofluorimetric analysis. The class given is cell-based. The procedure, abridged: as §1
For experiment [4], the target named is T2, Transient receptor potential cation channel subfamily V member 1. Put plainly: Agonist activity at human TRPV1 receptor expressed in HEK293 cells assessed as increase in intracellular Ca2+ concentration by spectrofluorimetric analysis relative to ionomycin. Format: cell-based. The procedure, abridged: as §1
Experiment [5] concerns the target T3, Transient receptor potential cation channel subfamily A member 1 (Rattus norvegicus, UniProt Q6RI86). Put plainly: Agonist activity at rat TRPA1 receptor expressed in HEK293 cells assessed as increase in intracellular Ca2+ concentration by spectrofluorimetric analysis. The class given is cell-based. The procedure, abridged: as §1
In experiment [6] the target is T3, Transient receptor potential cation channel subfamily A member 1. The experiment in a line: Antagonist activity at rat TRPA1 receptor expressed in HEK293 cells assessed as inhibition of allyl isothiocyanate-induced intracellular Ca2+ elevation incubated for 5 mins prior to allyl isothiocyanate-stimulation by spectrofluorimetric analysis. Format: cell-based. The procedure, abridged:
(§2)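 Fluo-4-loaded HEK293 cells stably expressing human TRPV1 or rat TRPA1, in Tyrode's buffer pH 7.4, received test compound in the cuvette 5 min before agonist: capsaicin 0.1 µM for TRPV1, AITC 100 µM for TRPA1. The [Ca²⁺]i rise with agonist alone was set to 100%. IC50 came from a variable-slope sigmoidal fit. Untransfected-cell signal was subtracted.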

Experiment [7] concerns the target T2, Transient receptor potential cation channel subfamily V member 1. Put plainly: Antagonist activity at human TRPV1 receptor expressed in HEK293 cells assessed as inhibition of capsaicin-induced intracellular Ca2+ elevation incubated for 5 mins prior to capsaicin-stimulation by spectrofluorimetric analysis. Format: cell-based. In short, it runs like this:
as §2

Experiment [8] concerns the target TRPA1 (Rattus norvegicus). The experiment in a line: Agonist activity at GDH-tagged rat TRPA1 receptor expressed in HEK293F cells assessed as increase in intracellular Ca2+ concentration by Fluo-4 spectrofluorimetric assay.

T2 sequence (Q8NER1 whole entry): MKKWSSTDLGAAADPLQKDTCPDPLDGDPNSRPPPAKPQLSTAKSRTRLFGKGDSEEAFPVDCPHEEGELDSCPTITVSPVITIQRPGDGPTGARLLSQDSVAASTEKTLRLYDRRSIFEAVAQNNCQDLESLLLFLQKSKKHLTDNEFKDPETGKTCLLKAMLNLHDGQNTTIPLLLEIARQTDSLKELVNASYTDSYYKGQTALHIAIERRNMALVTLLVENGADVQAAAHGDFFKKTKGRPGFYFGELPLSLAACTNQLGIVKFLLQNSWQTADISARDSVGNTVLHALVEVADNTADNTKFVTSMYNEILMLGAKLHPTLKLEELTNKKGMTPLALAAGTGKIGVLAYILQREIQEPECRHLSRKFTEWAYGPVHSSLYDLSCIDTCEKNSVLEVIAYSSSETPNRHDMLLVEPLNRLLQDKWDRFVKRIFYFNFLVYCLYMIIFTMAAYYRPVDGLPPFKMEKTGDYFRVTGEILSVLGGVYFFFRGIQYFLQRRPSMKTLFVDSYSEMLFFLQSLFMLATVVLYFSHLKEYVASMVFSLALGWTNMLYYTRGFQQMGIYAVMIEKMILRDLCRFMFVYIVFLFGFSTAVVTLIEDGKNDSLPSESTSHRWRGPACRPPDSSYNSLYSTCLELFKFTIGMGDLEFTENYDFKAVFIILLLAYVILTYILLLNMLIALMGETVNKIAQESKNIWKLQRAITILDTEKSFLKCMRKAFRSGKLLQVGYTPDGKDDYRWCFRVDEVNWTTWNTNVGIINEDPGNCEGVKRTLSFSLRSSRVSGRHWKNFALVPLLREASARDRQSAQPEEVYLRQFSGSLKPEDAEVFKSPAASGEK
T3 sequence (Q6RI86 whole entry): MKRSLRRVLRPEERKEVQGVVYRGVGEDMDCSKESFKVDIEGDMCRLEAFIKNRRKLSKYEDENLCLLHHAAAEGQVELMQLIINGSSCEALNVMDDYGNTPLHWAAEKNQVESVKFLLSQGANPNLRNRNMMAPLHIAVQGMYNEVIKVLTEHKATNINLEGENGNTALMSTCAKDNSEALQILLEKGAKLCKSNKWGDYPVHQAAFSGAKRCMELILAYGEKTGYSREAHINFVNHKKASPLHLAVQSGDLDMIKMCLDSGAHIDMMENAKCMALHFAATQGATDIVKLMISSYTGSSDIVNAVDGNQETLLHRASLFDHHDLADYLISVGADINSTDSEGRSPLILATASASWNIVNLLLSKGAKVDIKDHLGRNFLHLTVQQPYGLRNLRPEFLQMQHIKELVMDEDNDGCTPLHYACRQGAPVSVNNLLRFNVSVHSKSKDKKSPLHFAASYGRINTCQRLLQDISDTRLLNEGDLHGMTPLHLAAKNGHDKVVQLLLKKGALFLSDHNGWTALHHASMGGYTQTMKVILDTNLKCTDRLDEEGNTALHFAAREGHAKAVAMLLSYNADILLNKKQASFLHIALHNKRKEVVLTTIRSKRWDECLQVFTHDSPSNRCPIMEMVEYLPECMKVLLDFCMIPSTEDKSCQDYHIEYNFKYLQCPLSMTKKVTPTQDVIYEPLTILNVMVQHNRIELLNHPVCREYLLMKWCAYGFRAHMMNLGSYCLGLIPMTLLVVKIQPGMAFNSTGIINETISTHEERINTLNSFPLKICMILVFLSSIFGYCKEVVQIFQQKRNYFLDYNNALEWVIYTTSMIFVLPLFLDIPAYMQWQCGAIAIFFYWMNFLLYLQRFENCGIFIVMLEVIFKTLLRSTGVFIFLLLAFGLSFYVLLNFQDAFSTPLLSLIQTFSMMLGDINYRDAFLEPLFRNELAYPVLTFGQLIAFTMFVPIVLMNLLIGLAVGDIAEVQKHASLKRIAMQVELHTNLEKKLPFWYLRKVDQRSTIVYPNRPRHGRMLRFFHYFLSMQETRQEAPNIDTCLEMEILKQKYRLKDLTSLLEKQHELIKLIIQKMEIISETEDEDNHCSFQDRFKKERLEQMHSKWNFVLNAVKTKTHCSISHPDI
Chain of Transient receptor potential cation channel subfamily A member 1 (Rattus norvegicus) (Q6RI86 whole entry): as above

The term IC50 denotes the concentration needed to halve the response being measured. What is called EC50 is the concentration needed to bring the measured effect to its halfway point. On to `CN(C(=O)n1nnc(Cc2ccc(-c3ccccc3)cc2)n1)C1CCCCC1`, for which the IC50 in experiment [1] was determined as 96.3 nM; in experiment [6] it was 15400 nM; in experiment [7], 9200 nM. Also, the Efficacy came out at 45.2% in experiment [2] and 33.6% in experiment [4]. Moreover, the EC50 worked out at 250 nM in experiment [3], 150 nM in experiment [5] and 150 nM in experiment [8].
